Results published in ChEMBL document CHEMBL1138269, “Antimicrobial lexitropsins containing amide, amidine, and alkene linking groups” (J Med Chem, 2007).
Converted amounts (≈) assume the structure as drawn.

Tests used:
Type in all cases: functional
Staphylococcus aureus [1] = experiment: Antibacterial activity against methicillin-resistant Staphylococcus aureus clinical isolate 3
Procedure, shortened: (§1)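 Broth microdilution MIC against clinical S. aureus isolates (incl. MRSA), run per NCCLS guidelines in 96-well plates. Test sample dissolved in sterile water to a 200 µg mL-1 working concentration, then doubling dilutions in Mueller-Hinton broth. Incubated at 37 °C, growth read visually plus resazurin indicator. MIC reported in µg/mL.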

Enterococcus faecalis = experiment: Antibacterial activity against Streptococcus faecalis NCTC 775
Procedure, shortened: (§2)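 Broth microdilution in Mueller-Hinton broth. Samples were dissolved in sterile water to 200 µg mL-1 as the working solution and doubling dilutions were made across rows. Plates were incubated at 37 °C and inspected visually, with resazurin added as growth indicator. MIC reported in µg mL-1.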

[2] = test system: Mycolicibacterium fortuitum; experiment: Antibacterial activity against Mycobacterium fortuitum NCTC 10394; procedure, shortened: as §2
Staphylococcus aureus [3] = experiment: Antibacterial activity against methicillin-resistant Staphylococcus aureus clinical isolate 5; procedure, shortened: as §1
Aspergillus niger = experiment: Antifungal activity against Aspergillus niger IMI 149007
Procedure, shortened: (§3)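 Antifungal microdilution in Sabouraud broth. Test sample at 200 µg mL-1 working solution in sterile water was serially doubled down successive rows. Incubation was at 25 °C, followed by visual growth check and addition of resazurin indicator. Read-out is MIC in µg mL-1.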

Staphylococcus aureus [4] = experiment: Antibacterial activity against methicillin-resistant Staphylococcus aureus clinical isolate 2; procedure, shortened: as §1
Staphylococcus aureus [5] = experiment: Antibacterial activity against methicillin-sensitive Staphylococcus aureus NCTC 6571; procedure, shortened: as §2
Staphylococcus aureus [6] = experiment: Antibacterial activity against methicillin-resistant Staphylococcus aureus clinical isolate 4; procedure, shortened: as §1
Staphylococcus aureus [7] = experiment: Antibacterial activity against methicillin-resistant Staphylococcus aureus clinical isolate 1; procedure, shortened: as §1
Candida albicans = experiment: Antifungal activity against Candida albicans NCPF 3179; procedure, shortened: as §3
[8] = Enterococcus faecalis, NCTC 775, read-out: MIC
[9] = Staphylococcus aureus, NCTC 6571, read-out: MIC
[10] = Candida albicans, read-out: MIC

CC(C)CCn1cc(NC(=O)c2cc(NC(=O)c3ccc4c(c3)OCO4)cn2C)cc1C(=O)Nc1cc(C(=O)NCCCN(C)C)n(C)c1
MIC (Staphylococcus aureus [1]): 16 µg/mL (≈ 23.8 µM) | MIC (Enterococcus faecalis; [8]): > 50 µg/mL | MIC [2]: > 50 µg/mL | MIC (Staphylococcus aureus [3]): 16 µg/mL (≈ 23.8 µM) | MIC (Aspergillus niger): > 50 µg/mL | MIC (Staphylococcus aureus [4]): 16 µg/mL (≈ 23.8 µM) | MIC (Staphylococcus aureus [5]; [9]): 50 µg/mL (≈ 74.3 µM) | MIC (Staphylococcus aureus [6]): 16 µg/mL (≈ 23.8 µM) | MIC (Staphylococcus aureus [7]): 8 µg/mL (≈ 11.9 µM) | MIC (Candida albicans; [10]): > 50 µg/mL

CN(C)CCCn1cnc(NC(=O)c2cc(NC(=O)c3cc(NC=O)cn3C)cn2C)c1
MIC (Enterococcus faecalis; [8]): > 50 µg/mL | MIC [2]: > 50 µg/mL | MIC (Aspergillus niger): > 50 µg/mL | MIC (Staphylococcus aureus [5]; [9]): > 50 µg/mL | MIC (Candida albicans; [10]): > 50 µg/mL

CC(C)CCc1sc(NC(=O)c2cc(NC(=O)c3ccc(/C=C/c4ccc5ccccc5c4)cc3)cn2C)nc1C(=O)NCCN1CCOCC1
MIC (Enterococcus faecalis; [8]): > 50 µg/mL | MIC [2]: > 50 µg/mL | MIC (Aspergillus niger): > 50 µg/mL | MIC (Staphylococcus aureus [5]; [9]): > 50 µg/mL | MIC (Candida albicans; [10]): > 50 µg/mL

Cn1cc(NC(=O)c2cc(NC(=O)c3cc(/C=C/c4ccc5ccccc5n4)cn3C)cn2C)cc1C(=O)NCCN1CCOCC1
MIC (Staphylococcus aureus [1]): 64 µg/mL (≈ 101 µM) | MIC (Enterococcus faecalis; [8]): 13 µg/mL (≈ 20.5 µM) | MIC [2]: > 50 µg/mL | MIC (Staphylococcus aureus [3]): 16 µg/mL (≈ 25.2 µM) | MIC (Aspergillus niger): > 50 µg/mL | MIC (Staphylococcus aureus [4]): 64 µg/mL (≈ 101 µM) | MIC (Staphylococcus aureus [5]; [9]): 13 µg/mL (≈ 20.5 µM) | MIC (Staphylococcus aureus [6]): 32 µg/mL (≈ 50.4 µM) | MIC (Staphylococcus aureus [7]): 4 µg/mL (≈ 6.3 µM) | MIC (Candida albicans; [10]): > 50 µg/mL

COc1cccc(C(=N)Nc2cc(C(=O)Nc3cc(C(=O)Nc4nc(C(=O)NCCCN(C)C)c(CCC(C)C)s4)n(C)c3)n(C)c2)c1
MIC (Enterococcus faecalis; [8]): 13 µg/mL (≈ 19.2 µM) | MIC [2]: > 50 µg/mL | MIC (Aspergillus niger): > 50 µg/mL | MIC (Staphylococcus aureus [5]; [9]): 3 µg/mL (≈ 4.44 µM) | MIC (Candida albicans; [10]): > 50 µg/mL

CC(=N)Nc1cc(C(=O)Nc2cc(C(=O)Nc3nc(C(=O)NCCCN(C)C)c(CCC(C)C)s3)n(C)c2)n(C)c1
MIC (Enterococcus faecalis; [8]): > 50 µg/mL | MIC [2]: > 50 µg/mL | MIC (Aspergillus niger): > 50 µg/mL | MIC (Staphylococcus aureus [5]; [9]): > 50 µg/mL | MIC (Candida albicans; [10]): 50 µg/mL (≈ 85.7 µM)

CC(C)CCc1sc(NC(=O)c2cc(NC(=O)c3ccc(/C=C/c4cnc5ccccc5c4)cc3)cn2C)nc1C(=O)NCCN1CCOCC1
MIC (Enterococcus faecalis; [8]): > 50 µg/mL | MIC [2]: > 50 µg/mL | MIC (Aspergillus niger): > 50 µg/mL | MIC (Staphylococcus aureus [5]; [9]): > 50 µg/mL | MIC (Candida albicans; [10]): 50 µg/mL (≈ 70.8 µM)

Cn1cc(NC(=O)c2cc(NC(=O)c3cc(/C=C/c4cnc5ccccc5c4)cn3C)cn2C)cc1C(=O)NCCN1CCOCC1
MIC (Staphylococcus aureus [1]): > 64 µg/mL | MIC (Enterococcus faecalis; [8]): > 50 µg/mL | MIC [2]: > 50 µg/mL | MIC (Staphylococcus aureus [3]): 16 µg/mL (≈ 25.2 µM) | MIC (Aspergillus niger): > 50 µg/mL | MIC (Staphylococcus aureus [4]): > 64 µg/mL | MIC (Staphylococcus aureus [5]; [9]): > 50 µg/mL | MIC (Staphylococcus aureus [6]): > 64 µg/mL | MIC (Staphylococcus aureus [7]): 4 µg/mL (≈ 6.3 µM) | MIC (Candida albicans; [10]): > 50 µg/mL

CN(C)CCCNC(=O)c1cc(NC(=O)c2cc(NC(=O)c3cc(NC(=N)c4ccccc4)cn3C)cn2C)cn1C
MIC (Enterococcus faecalis; [8]): > 50 µg/mL | MIC [2]: > 50 µg/mL | MIC (Aspergillus niger): 50 µg/mL (≈ 87.5 µM) | MIC (Staphylococcus aureus [5]; [9]): 50 µg/mL (≈ 87.5 µM) | MIC (Candida albicans; [10]): > 50 µg/mL

COc1cccc(C(=O)Nc2cc(C(=O)Nc3cc(C(=O)Nc4cn(CCCN(C)C)cn4)n(C)c3)n(C)c2)c1
MIC (Enterococcus faecalis; [8]): > 50 µg/mL | MIC [2]: > 50 µg/mL | MIC (Aspergillus niger): > 50 µg/mL | MIC (Staphylococcus aureus [5]; [9]): > 50 µg/mL | MIC (Candida albicans; [10]): > 50 µg/mL

CC(=N)Nc1cc(C(=O)Nc2cc(C(=O)Nc3cc(C(=O)NCCCN(C)C)n(C)c3)n(C)c2)n(C)c1
MIC (Enterococcus faecalis; [8]): 50 µg/mL (≈ 98.1 µM) | MIC [2]: > 50 µg/mL | MIC (Aspergillus niger): 50 µg/mL (≈ 98.1 µM) | MIC (Staphylococcus aureus [5]; [9]): 13 µg/mL (≈ 25.5 µM) | MIC (Candida albicans; [10]): > 50 µg/mL

COc1cccc(C(=O)Nc2nc(C(=O)Nc3cc(C(=O)Nc4cc(C(=O)NCCC(=N)N)n(C)c4)n(C)c3)c(C(C)C)s2)c1
MIC (Enterococcus faecalis; [8]): 13 µg/mL (≈ 20.5 µM) | MIC [2]: > 50 µg/mL | MIC (Aspergillus niger): > 50 µg/mL | MIC (Staphylococcus aureus [5]; [9]): 13 µg/mL (≈ 20.5 µM) | MIC (Candida albicans; [10]): > 50 µg/mL

Cn1cc(NC(=O)c2cc(NC(=O)c3ccc(/C=C/c4nc5ccccc5o4)cc3)cn2C)cc1C(=O)NCCN1CCOCC1 (stereo in doubt; 72)
MIC (Enterococcus faecalis): 3 µg/mL (≈ 4.83 µM) | MIC (Staphylococcus aureus [5]): 3 µg/mL (≈ 4.83 µM) | MIC (Candida albicans): 50 µg/mL (≈ 80.4 µM)

CC(C)n1cc(NC(=O)c2cc(NC(=O)c3ccc(Cl)c(Cl)n3)cn2C)cc1C(=O)Nc1cc(C(=O)NCCCN(C)C)n(C)c1
MIC (Enterococcus faecalis; [8]): 50 µg/mL (≈ 74.6 µM) | MIC [2]: > 50 µg/mL | MIC (Aspergillus niger): 50 µg/mL (≈ 74.6 µM) | MIC (Staphylococcus aureus [5]; [9]): 6 µg/mL (≈ 8.95 µM) | MIC (Candida albicans; [10]): > 50 µg/mL

COc1cccc(/C=C/c2cccc(C(=O)Nc3cc(C(=O)Nc4cc(C(=O)NCCCN(C)C)n(C)c4)n(C)c3)c2)c1
MIC (Enterococcus faecalis; [8]): 25 µg/mL (≈ 42.9 µM) | MIC [2]: > 50 µg/mL | MIC (Aspergillus niger): > 50 µg/mL | MIC (Staphylococcus aureus [5]; [9]): 25 µg/mL (≈ 42.9 µM) | MIC (Candida albicans; [10]): > 50 µg/mL

CC(=N)Nc1cc(C(=O)Nc2cc(C(=O)Nc3nc(C(=O)NCCCN(C)C)c(C(C)C)s3)n(C)c2)n(C)c1
MIC (Enterococcus faecalis; [8]): 50 µg/mL (≈ 90 µM) | MIC [2]: > 50 µg/mL | MIC (Aspergillus niger): 50 µg/mL (≈ 90 µM) | MIC (Staphylococcus aureus [5]; [9]): 50 µg/mL (≈ 90 µM) | MIC (Candida albicans; [10]): > 50 µg/mL

CC(=N)Nc1cc(C(=O)Nc2cc(C(=O)Nc3cc(C(=O)NCCN4CCOCC4)n(C)c3)n(C)c2)n(C)c1
MIC (Enterococcus faecalis; [8]): > 50 µg/mL | MIC [2]: > 50 µg/mL | MIC (Aspergillus niger): 50 µg/mL (≈ 93 µM) | MIC (Staphylococcus aureus [5]; [9]): 50 µg/mL (≈ 93 µM) | MIC (Candida albicans; [10]): > 50 µg/mL

CC(C)CCc1sc(NC(=O)c2cc(NC(=O)c3ccc(/C=C/c4ccc5ccccc5n4)cc3)cn2C)nc1C(=O)NCCN1CCOCC1
MIC (Enterococcus faecalis; [8]): > 50 µg/mL | MIC [2]: > 50 µg/mL | MIC (Aspergillus niger): > 50 µg/mL | MIC (Staphylococcus aureus [5]; [9]): > 50 µg/mL | MIC (Candida albicans; [10]): > 50 µg/mL
